We go through 8 molecules from ChEMBL document CHEMBL1122807, “2-Substituted thiazolidine-4(R)-carboxylic acids as prodrugs of L-cysteine. Protection of mice against acetaminophen hepatotoxicity” (1984).

The subject of assay [1] is Mus musculus. Kind of assay: Compound was evaluated for its protective activity against acetaminophen (750 mg ([…]) /kg) toxicity, given intraperitoneally in mice and the number of animals with liver necrosis was determined after 0h. The assay is classed as functional.
Assay [2] has as its system Mus musculus. The experiment in a line: Compound was evaluated for its protective activity against acetaminophen (750 mg ([…]) /kg) toxicity, given intraperitoneally in mice and the number of animals with liver necrosis was determined after 2 hr. The format is functional. The method, boiled down: (§1)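 Overnight-fasted (16 h) Swiss-Webster mice received acetaminophen 750 mg/kg ip, then test agent 2.45 mmol/kg ip 0.5 h later. Agents were made at 15 mg/mL in sterile 0.1 N NaHCO3 (one in sterile water), pH 6.5–7.5, and used within 1 h. Liver sections from the first 18 animals per agent were coded and graded 0 to 4+ blind. Results pooled from ≥3 replicate experiments.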

Assay [3] concerns Mus musculus. Kind of assay: Compound was evaluated for its protective activity against acetaminophen (750 mg ([…]) /kg) toxicity, given intraperitoneally in mice and the number of animals with liver necrosis was determined after 3h. The format is functional. The method, boiled down:
as §1

The subject of assay [4] is Mus musculus. The experiment in a line: Compound was evaluated for its protective activity against acetaminophen (750 mg ([…]) /kg) toxicity, given intraperitoneally in mice and the survival of the mice was determined at 48 h; 23/26. The assay is classed as functional. The method, boiled down: (§2)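 Swiss-Webster mice were fasted overnight (16 h) before use. Test compound, made up as a 15 mg/mL solution in sterile 0.1 N NaHCO3 (pH 6.5–7.5) and used within 1 h of preparation, was given at 2.45 mmol/kg ip 0.5 h after acetaminophen ip. Survivors were counted at 48 h. Counts are cumulative over at least three replicate experiments run at different times.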

Assay [5] deals with Mus musculus. Kind of assay: Compound was evaluated for its protective activity against acetaminophen (750 mg ([…]) /kg) toxicity, given intraperitoneally in mice and the number of animals with liver necrosis was determined.
In assay [6] the test system is Mus musculus. The experiment in a line: Compound was evaluated for its protective activity against acetaminophen (750 mg ([…]) /kg), given intraperitoneally) in mice and the number of animals with liver necrosis was determined after 3h. The assay is classed as functional. The method, boiled down:
as §1

Assay [7] concerns Mus musculus. Kind of assay: Compound was evaluated for its protective activity against acetaminophen (750 mg ([…]) /kg) toxicity, given intraperitoneally in mice and the survival of the mice was determined at 48 h; 0/18. The assay is classed as functional. The method, boiled down:
as §2

Assay [8] has as its system Mus musculus. Kind of assay: Compound was evaluated for its protective activity against acetaminophen (750 mg ([…]) /kg) toxicity, given intraperitoneally in mice and the number of animals with liver necrosis was determined after 1 hr. The assay is classed as functional.
Assay [9] has as its system Mus musculus. Kind of assay: Compound was evaluated for its protective activity against acetaminophen (750 mg ([…]) /kg) toxicity, given intraperitoneally in mice and the survival of the mice was determined at 48 h; 13/24. The format is functional. The method, boiled down:
as §2

Assay [10] has as its system Mus musculus. The experiment in a line: Compound was evaluated for its protective activity against acetaminophen (750 mg ([…]) /kg) toxicity, given intraperitoneally in mice and the survival of the mice was determined at 48 h; 24/24. The format is functional. The method, boiled down: as §2
Assay [11] has as its system Mus musculus. Kind of assay: Compound was evaluated for its protective activity against acetaminophen (750 mg ([…]) /kg) toxicity, given intraperitoneally in mice and the survival of the mice was determined at 48 h; 19/24. The assay is classed as functional. The method, boiled down: as §2
Assay [12] concerns Mus musculus. The experiment in a line: Compound was evaluated for its protective activity against acetaminophen (750 mg ([…]) /kg) toxicity, given intraperitoneally in mice and the survival of the mice was determined at 48 h; 30/30. The assay is classed as functional. The method, boiled down:
as §2

The species entered for assay [13] is Mus musculus. The experiment in a line: Compound was evaluated for the excretion of 14CO2 (carbon dioxide) in expired air of mice and the activity was determined as percent of dose excreted as 14CO2 at following time intervals - 0-4 hr. The assay is classed as functional. The method, boiled down:
(§3)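 Mice were dosed with thiazolidine carrying 14C at ring C-2 and the methyl carbon. Expired 14CO2 was trapped, and the trap was changed at 4, 8, 12, 16 and 24 h. Aliquots were counted by liquid scintillation against an aqueous Na2 14CO3 standard and expressed as percent of dose. The experiment was repeated in a second mouse (24 g, 2.57 mmol/kg).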

The species entered for assay [14] is Mus musculus. Kind of assay: Compound was evaluated for the excretion of 14CO2 (carbon dioxide) in expired air of mice and the activity was determined as percent of dose excreted as 14CO2 at following time intervals - 12-16 h. The assay is classed as functional. The method, boiled down: as §3
The species named for assay [15] is Mus musculus. The experiment in a line: Compound was evaluated for the excretion of 14CO2 (carbon dioxide) in expired air of mice and the activity was determined as percent of dose excreted as 14CO2 at following time intervals - 16-24h. The assay is classed as functional. The method, boiled down: as §3
For assay [16], the species on record is Mus musculus. Kind of assay: Compound was evaluated for the excretion of 14CO2 (carbon dioxide) in expired air of mice and the activity was determined as percent of dose excreted as 14CO2 at following time intervals - 4-8h. The format is functional. The method, boiled down:
as §3

The species entered for assay [17] is Mus musculus. The experiment in a line: Compound was evaluated for the excretion of 14CO2 (carbon dioxide) in expired air of mice and the activity was determined as percent of dose excreted as 14CO2 at following time intervals - 8-12h. The format is functional. The method, boiled down:
as §3

For assay [18], the system named is Mus musculus. Kind of assay: Compound was evaluated for its protective activity against acetaminophen (750 mg ([…]) /kg) toxicity, given intraperitoneally in mice and the survival of the mice was determined at 48 h; 28/30. The assay is classed as functional.
Assay [19] has as its system Mus musculus. The experiment in a line: Compound was evaluated for its protective activity against acetaminophen (750 mg ([…]) /kg) toxicity, given intraperitoneally in mice and the survival of the mice was determined at 48 h; 17/17. The format is functional.

Structures are written as SMILES.

As for `O=C(O)[C@@H]1CSC(c2ccccc2)N1` (some centres undefined), the “No. of animals with liver necrosis” value with Mus musculus [1] was 7; in the assay with Mus musculus [2], 3; in the assay on Mus musculus [3] it was 6; in the assay on Mus musculus [5] it was 2. In the assay on Mus musculus [4], the Survival was 23.
Take `CC1N[C@@H](C(=O)O)CS1` (some centres undefined): the “No. of animals with liver necrosis” value with Mus musculus [6] is reported as 1; in the assay with Mus musculus [5] it was 17. The molecule further gave a Survival in the assay with Mus musculus [7] of 0.
`O=C(O)[C@@H]1CSC(c2ccncc2)N1` (some centres undefined): the “No. of animals with liver necrosis” value in the assay with Mus musculus [1] was 2; with Mus musculus [8] it was 4; in the assay on Mus musculus [2] it was 1; with Mus musculus [3] it was 5; in the assay with Mus musculus [5] it was 6. In addition, the Survival in the assay on Mus musculus [9] is 13.
With `CCCCCC1N[C@H](C(=O)O)CS1` (some centres undefined), the figures for the “No. of animals with liver necrosis” value with Mus musculus [1] and in the assay on Mus musculus [8] were 16 and 2, respectively. Further, the Survival in the assay with Mus musculus [10] is reported as 24.
For the molecule `CCC1N[C@H](C(=O)O)CS1` (some centres undefined), the “No. of animals with liver necrosis” value in the assay with Mus musculus [1] was 3; in the assay with Mus musculus [8] it was 3; in the assay on Mus musculus [2], 3; in the assay on Mus musculus [3] it was 3; with Mus musculus [5], 6. In the assay on Mus musculus [11], this molecule displayed a Survival of 19.
Turning to `CCCC1N[C@H](C(=O)O)CS1` (some centres undefined), the “No. of animals with liver necrosis” value in the assay on Mus musculus [1] was found to be 9; in the assay on Mus musculus [8], 6; in the assay on Mus musculus [2], 1; with Mus musculus [5], 2. In the assay on Mus musculus [12], this molecule registered a Survival of 30.
With `CC1N[C@H](C(=O)O)CS1` (some centres undefined), the “No. of animals with liver necrosis” value is on record as 17 in the assay on Mus musculus [1] and 1 in the assay with Mus musculus [5]. Besides, the Of dose excreted in the assay listed under Mus musculus [13] is given as 61.9%; in the assay filed under Mus musculus [14], 2.9%; in the assay listed under Mus musculus [15], 3.7%; in the assay listed under Mus musculus [16], 7%; in the assay listed under Mus musculus [17], 4.3%. Further, the Survival in the assay with Mus musculus [18] is on record as 28.
For `CC(=O)N[C@@H](CS)C(=O)O` [ACETYLCYSTEINE], the “No. of animals with liver necrosis” value in the assay with Mus musculus [1] turned out to be 15; with Mus musculus [8], 2. In addition, the Survival in the assay with Mus musculus [19] is given as 17.
